ChEMBL document CHEMBL1131139, “Synthesis and antibacterial activity of ketolides (6-O-methyl-3-oxoerythromycin derivatives): a new class of antibacterials highly potent against macrolide-resistant and -susceptible respiratory pathogens” (1998)
Converted amounts (≈) assume the structure as drawn.

Columns and labels:
Assay type in all cases: functional
Haemophilus influenzae [1] = assay: In vitro inhibitory activity against Haemophilus influenzae (351HT3)
Procedure, shortened: (§1)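 Two-fold agar dilution on Mueller-Hinton agar (pH 7.4). Inoculum from overnight plate cultures suspended in Mueller-Hinton broth, adjusted to 10^9 CFU/mL, diluted 1:200 and spotted by multipoint inoculator at about 10^4 CFU/spot. Plates incubated 37 °C for 20 h. MIC taken as lowest concentration with no visible growth.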

Escherichia coli = assay: In vitro inhibitory activity against Escherichia coli (250 UC5); procedure, shortened: as §1
Streptococcus pneumoniae [2] = assay: In vitro inhibitory activity against Streptococcus pneumoniae (EryRc 030SJ1); procedure, shortened: as §1
[3] = test system: Staphylococcus epidermidis; assay: In vitro inhibitory activity against Staphylococcus epidermidis (EryRi 012GO11i); procedure, shortened: as §1
Staphylococcus aureus [4] = assay: In vitro inhibitory activity against Staphylococcus aureus (EryRi 011GO25i); procedure, shortened: as §1
Staphylococcus aureus [5] = assay: In vitro inhibitory activity against Staphylococcus aureus (EryRc 011CB20); procedure, shortened: as §1
Streptococcus pneumoniae [6] = assay: In vitro inhibitory activity against Streptococcus pneumoniae (032UC1); procedure, shortened: as §1
Staphylococcus aureus [7] = assay: In vitro inhibitory activity against Staphylococcus aureus (011UC4); procedure, shortened: as §1
Haemophilus influenzae [8] = assay: In vitro inhibitory activity against Haemophilus influenzae (351CB12); procedure, shortened: as §1
Streptococcus pyogenes = assay: In vitro inhibitory activity against Streptococcus pyogenes (02A1UC1); procedure, shortened: as §1
Streptococcus pneumoniae [9] = assay: In vitro inhibitory activity against Streptococcus pneumoniae (EryRi 030SJ5i); procedure, shortened: as §1

MIC (Haemophilus influenzae [1]) [µg/mL]	MIC (Escherichia coli) [µg/mL]	MIC (Streptococcus pneumoniae [2]) [µg/mL]	MIC [3] [µg/mL]	MIC (Staphylococcus aureus [4]) [µg/mL]	MIC (Staphylococcus aureus [5]) [µg/mL]	MIC (Streptococcus pneumoniae [6]) [µg/mL]	MIC (Staphylococcus aureus [7]) [µg/mL]	MIC (Haemophilus influenzae [8]) [µg/mL]	MIC (Streptococcus pyogenes) [µg/mL]	MIC (Streptococcus pneumoniae [9]) [µg/mL]	Compound
20 (≈ 24.2 µM)	40 (≈ 48.4 µM)	1.2 (≈ 1.45 µM)	0.6 (≈ 0.726 µM)	0.6 (≈ 0.726 µM)	10 (≈ 12.1 µM)	0.08 (≈ 0.0968 µM)	0.6 (≈ 0.726 µM)	5 (≈ 6.05 µM)	0.08 (≈ 0.0968 µM)	0.3 (≈ 0.363 µM)	CCCCCCCCCCN1CCCC(O/N=C2\[C@H](C)C[C@@](C)(OC)[C@H](O[C@@H]3O[C@H](C)C[C@H](N(C)C)[C@H]3O)[C@@H](C)C(=O)[C@@H](C)C(=O)O[C@H](CC)[C@@](C)(O)[C@H](O)[C@H]2C)C1 (stereo not given in full)
5 (≈ 6.22 µM)	40 (≈ 49.7 µM)	1.2 (≈ 1.49 µM)	0.6 (≈ 0.746 µM)	0.6 (≈ 0.746 µM)	40 (≈ 49.7 µM)	0.08 (≈ 0.0995 µM)	0.3 (≈ 0.373 µM)	0.6 (≈ 0.746 µM)	0.08 (≈ 0.0995 µM)	0.3 (≈ 0.373 µM)	CC[C@H]1OC(=O)[C@H](C)C(=O)[C@H](C)[C@@H](O[C@@H]2O[C@H](C)C[C@H](N(C)C)[C@H]2O)[C@](C)(OC)C[C@@H](C)/C(=N\OC2CCCN(CCCc3ccccc3)C2)[C@H](C)[C@@H](O)[C@]1(C)O (stereo not given in full)
5 (≈ 6.1 µM)	40 (≈ 48.8 µM)	0.6 (≈ 0.732 µM)	0.3 (≈ 0.366 µM)	0.6 (≈ 0.732 µM)	40 (≈ 48.8 µM)	0.02 (≈ 0.0244 µM)	0.08 (≈ 0.0976 µM)	1.2 (≈ 1.46 µM)	0.04 (≈ 0.0488 µM)	0.15 (≈ 0.183 µM)	CC[C@H]1OC(=O)[C@H](C)C(=O)[C@H](C)[C@@H](O[C@@H]2O[C@H](C)C[C@H](N(C)C)[C@H]2O)[C@](C)(OC)C[C@@H](C)/C(=N\OC2CCCN(CCCc3ccc(O)cc3)C2)[C@H](C)[C@@H](O)[C@]1(C)O (stereo not given in full)
40 (≈ 63.7 µM)	40 (≈ 63.7 µM)	40 (≈ 63.7 µM)	40 (≈ 63.7 µM)	40 (≈ 63.7 µM)	40 (≈ 63.7 µM)	5 (≈ 7.96 µM)	40 (≈ 63.7 µM)	40 (≈ 63.7 µM)	2.5 (≈ 3.98 µM)	40 (≈ 63.7 µM)	CC[C@H]1OC(=O)[C@H](C)C(=O)[C@H](C)[C@@H](O[C@@H]2O[C@H](C)C[C@H](N(C)C)[C@H]2O)[C@](C)(OC)C[C@@H](C)C(=O)[C@@H](C)[C@H]2N(N)C(=O)O[C@]12C
1.2 (≈ 1.45 µM)	40 (≈ 48.4 µM)	0.08 (≈ 0.0967 µM)	0.08 (≈ 0.0967 µM)	0.08 (≈ 0.0967 µM)	40 (≈ 48.4 µM)	0.02 (≈ 0.0242 µM)	0.04 (≈ 0.0484 µM)	2.5 (≈ 3.02 µM)	0.02 (≈ 0.0242 µM)	0.02 (≈ 0.0242 µM)	CC[C@H]1OC(=O)[C@H](C)C(=O)[C@H](C)[C@@H](O[C@@H]2O[C@H](C)C[C@H](N(C)C)[C@H]2O)[C@](C)(OC)C[C@@H](C)C(=O)[C@H](C)[C@H]2N(NCCCc3ccnc4ccc(OC)cc34)C(=O)O[C@]12C
20 (≈ 34 µM)	40 (≈ 68.1 µM)	40 (≈ 68.1 µM)	5 (≈ 8.51 µM)	40 (≈ 68.1 µM)	40 (≈ 68.1 µM)	0.15 (≈ 0.255 µM)	0.3 (≈ 0.51 µM)	20 (≈ 34 µM)	0.6 (≈ 1.02 µM)	40 (≈ 68.1 µM)	CC[C@H]1OC(=O)[C@H](C)C(=O)[C@H](C)[C@@H](O[C@@H]2O[C@H](C)C[C@H](N(C)C)[C@H]2O)[C@](C)(OC)C[C@@H](C)C(=O)[C@H](C)[C@@H](O)[C@]1(C)O
2.5 (≈ 2.76 µM)	40 (≈ 44.2 µM)	10 (≈ 11 µM)	40 (≈ 44.2 µM)	20 (≈ 22.1 µM)	20 (≈ 22.1 µM)	0.02 (≈ 0.0221 µM)	0.3 (≈ 0.331 µM)	2.5 (≈ 2.76 µM)	0.04 (≈ 0.0442 µM)	1.2 (≈ 1.33 µM)	CC[C@H]1OC(=O)[C@H](C)[C@@H](O[C@H]2C[C@@](C)(OC)[C@@H](O)[C@H](C)O2)[C@H](C)[C@@H](O[C@@H]2O[C@H](C)C[C@H](N(C)C)[C@H]2O)[C@](C)(OC)C[C@@H](C)C(=O)[C@H](C)[C@H]2N(CCCCc3ccccc3)C(=O)O[C@]12C
20 (≈ 26.9 µM)	40 (≈ 53.8 µM)	0.6 (≈ 0.808 µM)	0.6 (≈ 0.808 µM)	1.2 (≈ 1.62 µM)	40 (≈ 53.8 µM)	10 (≈ 13.5 µM)	0.3 (≈ 0.404 µM)	10 (≈ 13.5 µM)	0.04 (≈ 0.0538 µM)	1.2 (≈ 1.62 µM)	CC[C@H]1OC(=O)[C@H](C)C(=O)[C@H](C)[C@@H](O[C@@H]2O[C@H](C)C[C@H](N(C)C)[C@H]2O)[C@](C)(OC)C[C@@H](C)/C(=N\OCCNCCN2CCCC2)[C@H](C)[C@@H](O)[C@]1(C)O
40 (≈ 57.9 µM)	40 (≈ 57.9 µM)	40 (≈ 57.9 µM)	1.2 (≈ 1.74 µM)	2.5 (≈ 3.62 µM)	40 (≈ 57.9 µM)	0.15 (≈ 0.217 µM)	1.2 (≈ 1.74 µM)	40 (≈ 57.9 µM)	0.15 (≈ 0.217 µM)	10 (≈ 14.5 µM)	CC[C@H]1OC(=O)[C@H](C)C(=O)[C@H](C)[C@@H](O[C@@H]2O[C@H](C)C[C@H](N(C)C)[C@H]2O)[C@](C)(OC)C[C@@H](C)/C(=N/OCOCCOC)[C@H](C)[C@@H](O)[C@]1(C)O
40 (≈ 55.9 µM)	40 (≈ 55.9 µM)	5 (≈ 6.98 µM)	2.5 (≈ 3.49 µM)	10 (≈ 14 µM)	40 (≈ 55.9 µM)	40 (≈ 55.9 µM)	1.2 (≈ 1.68 µM)	40 (≈ 55.9 µM)	0.15 (≈ 0.21 µM)	20 (≈ 27.9 µM)	CC[C@H]1OC(=O)[C@H](C)C(=O)[C@H](C)[C@@H](O[C@@H]2O[C@H](C)C[C@H](N(C)C)[C@H]2O)[C@](C)(OC)C[C@@H](C)/C(=N\OCCN2CCOCC2)[C@H](C)[C@@H](O)[C@]1(C)O
